Data set [1] is described as follows: AUC (0 to 1.5 hrs) in C57BL/6J mouse pancreas at 30 mg/kg, po administered as single dose by LC/MS/MS analysis. The class given is ADME, organism-based. Set-up: time < 1.5 hr, dose 30 mg/kg, route oral. The note with it: in vivo.
Data set [2] in a line: Ratio of AUC (0 to 1.5 hrs) in C57BL/6J mouse liver to plasma at 10 mg/kg, po administered as single dose by LC/MS/MS analysis. The note with it: liver and plasma, read-out: Ratio AUC. It counts as ADME, organism-based.
Data set [3] can be described thus: Ratio of AUC (0 to 1.5 hrs) in C57BL/6J mouse liver to pancreas at 10 mg/kg, po administered as single dose by LC/MS/MS analysis. The class given is ADME, organism-based. As to conditions: in vivo.
For data set [4], the system named is Mus musculus. Briefly: Antidiabetic activity in C57BL/6J mouse assessed as increase in insulin secretion at 30 mg/kg, po measured up to 60 mins by ELISA. It counts as functional, organism-based. In a few lines: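 Male C57BL/6J mice (8 weeks) fasted 2 h, then dosed orally at time 0 (n = 8/group). Tail vein insulin measured at 0, 30 and 60 min by ultra-sensitive mouse insulin ELISA. Mean ± SEM, Dunnett's test.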
On the technique in general: ELISA stands for enzyme-linked immunosorbent assay.

A short description of data set [5]: Ratio of AUC (0 to 1.5 hrs) in C57BL/6J mouse liver to plasma in C57BL/6J mouse at 5 mg/kg, po administered as single dose by LC/MS/MS analysis. The class given is ADME, organism-based. The note with it: liver and plasma, read-out: Ratio AUC.
Data set [6] in a line: Ratio of AUC (0 to 1.5 hrs) in C57BL/6J mouse liver to pancreas at 5 mg/kg, po administered as single dose by LC/MS/MS analysis. It counts as ADME, organism-based. As to conditions: in vivo.
Data set [7] can be described thus: AUC (0 to 1.5 hrs) in C57BL/6J mouse plasma at 30 mg/kg, po administered as single dose by LC/MS/MS analysis. It counts as ADME, organism-based. More on the design: dose 30 mg/kg, time < 1.5 hr, route oral.
The nature of data set [8]: AUC (0 to 1.5 hrs) in C57BL/6J mouse liver at 10 mg/kg, po administered as single dose by LC/MS/MS analysis. It counts as ADME, organism-based. Set-up: time < 1.5 hr, dose 10 mg/kg, route oral. The note with it: in vivo.
Data set [9] can be described thus: Ratio of AUC (0 to 1.5 hrs) in C57BL/6J mouse pancreas to plasma at 10 mg/kg, po administered as single dose by LC/MS/MS analysis. The class given is ADME, organism-based. The note with it: pancreas and plasma, read-out: Ratio AUC.
Data set [10] is described as follows: AUC (0 to 1.5 hrs) in C57BL/6J mouse liver at 30 mg/kg, po administered as single dose by LC/MS/MS analysis. The class given is ADME, organism-based. The note with it: in vivo. Set-up: dose 30 mg/kg, time < 1.5 hr, route oral.
Data set [11] is described as follows: Ratio of AUC (0 to 1.5 hrs) in C57BL/6J mouse liver to pancreas at 30 mg/kg, po administered as single dose by LC/MS/MS analysis. It counts as ADME, organism-based. The note with it: in vivo.
The nature of data set [12]: AUC (0 to 1.5 hrs) in C57BL/6J mouse pancreas at 5 mg/kg, po administered as single dose by LC/MS/MS analysis. The class given is ADME, organism-based. More on the design: dose 5 mg/kg, time < 1.5 hr, route oral. The note with it: in vivo.
A short description of data set [13]: AUC (0 to 1.5 hrs) in C57BL/6J mouse plasma at 5 mg/kg, po administered as single dose by LC/MS/MS analysis. The class given is ADME, organism-based. Set-up: time < 1.5 hr, dose 5 mg/kg, route oral.
Data set [14] is described as follows: AUC (0 to 1.5 hrs) in C57BL/6J mouse pancreas at 10 mg/kg, po administered as single dose by LC/MS/MS analysis. It counts as ADME, organism-based. More on the design: dose 10 mg/kg, time < 1.5 hr, route oral. The note with it: in vivo.
The nature of data set [15]: Ratio of AUC (0 to 1.5 hrs) in C57BL/6J mouse liver to plasma at 30 mg/kg, po administered as single dose by LC/MS/MS analysis. The class given is ADME, organism-based. As to conditions: liver and plasma, read-out: Ratio AUC.
The nature of data set [16]: AUC (0 to 1.5 hrs) in C57BL/6J mouse liver at 5 mg/kg, po administered as single dose by LC/MS/MS analysis. The class given is ADME, organism-based. As to conditions: in vivo. Set-up: dose 5 mg/kg, time < 1.5 hr, route oral.
A short description of data set [17]: Ratio of AUC (0 to 1.5 hrs) in C57BL/6J mouse pancreas to plasma at 5 mg/kg, po administered as single dose by LC/MS/MS analysis. It counts as ADME, organism-based. The note with it: pancreas and plasma, read-out: Ratio AUC.
Data set [18] deals with Mus musculus. Briefly: Antidiabetic activity in po dosed C57BL/6J mouse assessed as reduction in blood glucose level administered for 15 to 30 mins prior to glucose challenge measured up to 120 mins post dose by OGTT. The class given is functional, organism-based. In a few lines: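 Fasted male C57BL/6J or ob/ob mice (8 weeks, n = 8/group) dosed orally in 0.5% methylcellulose 15 or 30 min before a 2 g/kg oral glucose load. Tail vein glucose measured by glucometer at −15 or −30, 0, 20, 40, 60, 90 and 120 min. Incremental glucose AUC0-120 min compared with vehicle. Mean ± SEM, Dunnett's test.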

Data set [19] has as its system Mus musculus. Briefly: Toxicity in C57BL/6J mouse assessed as hypoglycemia at 30 mg/kg, po measured up to 300 mins by glucometric method. The note with it: in vivo, 5 h. The class given is organism-based.
Data set [20] can be described thus: Ratio of AUC (0 to 1.5 hrs) in C57BL/6J mouse pancreas to plasma at 30 mg/kg, po administered as single dose by LC/MS/MS analysis. The class given is ADME, organism-based. As to conditions: pancreas and plasma, read-out: Ratio AUC.
A short description of data set [21]: AUC (0 to 1.5 hrs) in C57BL/6J mouse plasma at 10 mg/kg, po administered as single dose by LC/MS/MS analysis. The class given is ADME, organism-based. More on the design: time < 1.5 hr, dose 10 mg/kg, route oral.

Activity calls are given as the source filed them. No cut-off for these calls is given here.

What is called AUC(0-t) is the area under the concentration-time curve up to a stated or last time point. Low values mean low exposure, high ones high exposure. `CS(=O)(=O)c1ccc([C@@H](C[C@H]2CCC(=O)C2)C(=O)Nc2cnccn2)cc1Cl` [PIRAGLIATIN]: the AUC in [1] was found to be 5030 ng·h/g; in data set [8], 3230 ng·h/g; in data set [10], 15700 ng·h/g; in data set [12] it was 505 ng·h/g; in data set [14], 1020 ng·h/g; in [16] it was 1470 ng·h/g. Further, the Kp amounted to 5.6 in [2]; 4.2 in data set [5]; 1.8 in data set [9]; 6.8 in [15]; 1.4 in data set [17]; 2.2 in data set [20]. The “Ratio AUC” value in data set [3] was 3.2; in [6] it was 2.9; in data set [11], 3.1. Moreover, the result in data set [4] was Active. The AUC(0-t) at 1.5 h was determined as 2330 ng·h/mL in data set [7], 351 ng·h/mL in data set [13] and 574 ng·h/mL in [21]. Also, the Activity entry in [18] was “Dose-dependent effect”; in [19], “Toxic”.

Source of the values: ChEMBL document CHEMBL4270548, “Discovery of a potent glucokinase activator with a favorable liver and pancreas distribution pattern for the treatment of type 2 diabetes mellitus” (Eur J Med Chem, 2018).
